An excerpt weighted towards active compounds, which were near 2.6% of everything screened.
ABHD4 inh: ABHD4 (mouse) inhibition, primary FP screen. purified mABHD4, FP-Rh probe fluorescence polarization. Q8VD66. hit rate 0.54% among 370,000. inhibition, % at 8.92 µM. AID 720543;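 active means inhibition exceeding the mean over every tested compound plus 3 SD, cut at about 30% in these data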;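 further: 0% = plate median of compound wells and 100% = S159A mutant with DMSO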
Target sequence (Q8VD66 whole entry, looked up): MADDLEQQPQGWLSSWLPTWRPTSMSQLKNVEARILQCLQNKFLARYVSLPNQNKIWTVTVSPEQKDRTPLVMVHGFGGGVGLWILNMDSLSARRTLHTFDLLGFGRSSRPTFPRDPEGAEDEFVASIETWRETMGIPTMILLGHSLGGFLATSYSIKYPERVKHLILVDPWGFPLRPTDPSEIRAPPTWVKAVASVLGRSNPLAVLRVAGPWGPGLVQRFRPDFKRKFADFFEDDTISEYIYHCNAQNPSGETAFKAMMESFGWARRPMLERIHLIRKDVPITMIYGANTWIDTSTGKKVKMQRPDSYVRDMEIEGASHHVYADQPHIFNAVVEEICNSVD
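Assay system: mABHD4 protein; medium: HEPES pH 7.0, NaCl, Pluronic buffer; dosing: 8.92 µM, single dose; schedule: 45 min + 60 min at 25 °C; signal: FP readout, ex 525 nm / em 598 nm; read-out: normalized percent inhibition of probe labeling; repeats: single replicate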
SIAE primary: inhibitors of human sialic acid acetylesterase SIAE | Q9HAT2 | SIAE FP-Rh probe binding, fluorescence polarization | inhibition, % at 9.66 µM | hit rate 0.69% among 370,000 | AID 1053197;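 active means inhibition above a cutoff: mean of compounds within the control limits plus 3 SD of those, cut at about 17% in these data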;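 further: 0% = plate median of compound wells and 100% = probe without SIAE protein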
HTRA1 inhibitor: HTRA1 (human) protease inhibition. inhibition, % at 5.96 µM. recombinant HTRA1, FP-rhodamine activity-based probe, fluorescence polarization. hit rate 0.5% among 340,000; in the data active means inhibition above about 36%;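 further: 0% = enzyme with DMSO and 100% = wells lacking enzyme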
PRMT1 inh: PRMT1 (human) inhibition, primary screen; Q99873; recombinant PRMT1, activity-based probe fluorescence polarization; inhibition, % at 2.79 µM; hit rate 1.3% among 370,000;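 active means inhibition above about 21% made by adding two undisclosed values, limit read from the data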
Target sequence (Q99873 whole entry, looked up): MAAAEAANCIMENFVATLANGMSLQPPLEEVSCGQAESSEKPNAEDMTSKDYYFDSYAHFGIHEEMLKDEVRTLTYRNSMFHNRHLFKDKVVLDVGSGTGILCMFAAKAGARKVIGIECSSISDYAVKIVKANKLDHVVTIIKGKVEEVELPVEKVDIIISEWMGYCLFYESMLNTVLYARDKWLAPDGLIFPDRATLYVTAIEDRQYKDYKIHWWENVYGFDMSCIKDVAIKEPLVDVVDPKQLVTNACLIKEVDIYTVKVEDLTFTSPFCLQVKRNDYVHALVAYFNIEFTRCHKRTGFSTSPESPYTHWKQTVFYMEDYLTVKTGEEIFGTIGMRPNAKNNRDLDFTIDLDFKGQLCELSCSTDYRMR
TCR-CD3 inh: human TCR-CD3 binding inhibition. TAMRA-labeled TCR probe fluorescence, biochemical. inhibition, % at 9.4 µM. hit rate 0.37% among 360,000. AID 651800; in the data active means inhibition above about 19%;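 further: recombinant mutant TCR 2C K166C tagged with TAMRA read by polarization; 0% = receptor in buffer alone and 100% = receptor with positive control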
SIAE inh conf: confirmation of human SIAE inhibitors | shares compounds with SIAE primary | SIAE FP-Rh activity-based probe, fluorescence polarization | inhibition, % at 9.66 µM | hit rate 13% among 2,300 | AID 1117263;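 active means mean inhibition of the replicates above the hit cutoff set in the primary screen, cut at about 17% in these data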;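 further: 0% = SIAE with DMSO and probe and 100% = probe without SIAE; inhibitors lower polarization as more probe stays unbound to SIAE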
* marks the source's active call; other numbers are inactive results; / = not tested or not shown.

SMILES	ABHD4 inh	SIAE primary	HTRA1 inhibitor	PRMT1 inh	TCR-CD3 inh	SIAE inh conf
O=C(NC1CCCCN(Cc2ccc(Cl)cc2)C1=O)c1cccc2nsnc12 (stereo not given)	2.1	-4.9	/	2.6	/	/
CC1(C)C=C2C(N(Cc3ccc4c(c3)OCO4)C(=N)N2C(=O)OCc2ccccc2)n2c(=O)n(-c3ccccc3)c(=O)n21 (stereo not given)	-5.4	-4.4	/	2.2	/	/
CN(C)/C=C(\C(=O)c1ccc(Cl)cc1)c1nnnn1-c1ccc(Cl)cc1	-6.4	18.3*	4.6	-0.1	-1.6	-4.5
O=C(NC(=S)NCc1ccccc1)c1cccnc1	0.7	-2.1	-4.4	-3.8	0.7	/
COC(=O)[C@]12C[C@H](CC(=O)N3CCSCC3)C(=O)N(Cc3ccc(Cl)cc3Cl)C1=C[C@H](COCc1ccccc1)O[C@@H]2C	-12.8	-3.8	/	-2.4	/	/
CCOc1ccc(CN2CCNC(=O)C2CC(=O)NCc2ccccn2)cc1 (stereo not given)	1.1	17.7*	-4.5	2.1	3.7	-4.2
C=CCNC(=O)c1onc(CSc2ccccc2)c1C(=O)O	11.2	-0.9	-4.5	-2.2	-0.9	/
COc1cc(/C=N/Nc2ccc(C(F)(F)F)cn2)cc(OC)c1O	16.8	17.6*	10.6	4.5	1.0	7.5
COC(=O)c1c(C)[nH]c(O)c1C=Nc1ccc(C(C)C)cc1	-4.5	1.0	14.8	3.1	-10.8	/
Cc1ccc(NC(=S)N2CCN(Cc3ccccc3)CC2)cc1	5.3	1.5	-0.3	-2.3	1.7	/
Cc1ccc(Nc2nc(/N=C/NO)n[nH]2)cc1C	3.4	26.0*	2.7	-3.9	5.9	1.8
CC1(C)C/C(=N\NC(=S)Nc2ccccc2F)c2cc(O)ccc2O1	20.6	36.7*	16.4	-2.0	1.1	37.9*
Cc1c(NC(=O)C2CCCN(S(=O)(=O)c3ccc(Cl)s3)C2)c(=O)n(-c2ccccc2)n1C (stereo not given)	-11.7	-1.8	/	6.6	/	/
O=C(NNC(=O)C1CC1c1ccccc1)c1cccc([N+](=O)[O-])c1 (stereo not given)	-0.8	18.1*	4.2	0.8	-1.2	0.7
Cc1ccc2occ(/C=N/O)c(=O)c2c1	-4.5	0.1	-19.0	-0.7	-7.8	/
Cc1cc(C(=O)NN)c2cc(Br)ccc2n1	-2.5	2.7	-2.0	-0.7	5.3	/
Cc1ccc(S(=O)(=O)C2CS(=O)(=O)CC2O)cc1 (stereo not given)	-3.1	-3.3	1.9	1.2	4.8	/
CCOC(=O)N1CCN(C(=O)COc2cccc3c2CCN(CC)C3=O)CC1	1.6	19.8*	-3.2	4.4	-3.5	-1.4
COc1ccc(Cl)cc1NC(=S)NCCc1ccc(S(N)(=O)=O)cc1	-3.3	36.5*	-5.7	-0.7	5.5	2.0
CC(C)Nc1nnc(SCC(=O)Nc2ccc3c(c2)C(=O)c2ccccc2C3=O)s1	19.6	26.8*	20.7	1.3	7.5	-10.6
Cc1nnc(NC(=O)CSc2nnc(CC(=O)Nc3ccccc3Cl)n2C)s1	4.3	-3.3	-3.1	5.5	-4.3	/
CC1(C)CC2(CC(C)(C(=O)CSc3nc4ccccc4s3)OC2=O)C(=O)O1 (stereo not given)	-12.8	-2.2	-2.7	9.4	-2.9	/
COc1cc(OC)c(NC(=O)c2cc(S(=O)(=O)N3CCOCC3)cn2C)cc1Cl	-4.5	3.3	-5.7	-1.7	10.8	/
COc1ccccc1NC(=S)NCc1ccc(Cl)cc1	6.8	17.7*	-2.0	0.5	2.9	-1.3
Oc1ccccc1/C=N/n1c(-c2ccccc2)n[nH]c1=S	2.3	1.9	11.6	4.9	0.2	/
SMILES	ABHD4 inh	SIAE primary	HTRA1 inhibitor	PRMT1 inh	TCR-CD3 inh	SIAE inh conf
Cn1c(=O)oc2cc(S(=O)(=O)N3CCC(C(=O)N4CCN(c5ccc(F)cc5)CC4)CC3)ccc21	3.0	19.5*	5.2	-2.5	1.5	5.4
CC#CCCCC(=O)Nc1ccccc1C(=O)O	-2.0	18.7*	4.5	-1.8	7.0	3.0
CC(=O)Nc1sc(N/N=C\c2cccc(Cl)c2)nc1-c1cccs1	-9.1	2.0	-2.8	10.5	-8.7	/
COCc1cc(N2CCN(C(=O)OC(C)(C)C)C[C@@H]2C)ccc1N1C[C@@H](C)O[C@@H](C)C1	-5.9	6.0	/	-0.4	5.7	/
O=C(CSc1nnc(CN2CCOCC2)n1-c1ccc(Cl)cc1)Nc1cc(Cl)ccc1O	-3.6	26.6*	-3.9	3.0	6.7	-13.5
COc1ccccc1NS(=O)(=O)c1ccc(O)c(C(=O)OCC(=O)Nc2ccccc2F)c1	-0.5	4.7	-4.2	-0.7	-3.3	/
O=C(CN1C(=O)NC2(CCCCC2)C1=O)N1CCN(S(=O)(=O)c2cccc([N+](=O)[O-])c2)CC1	3.6	18.4*	2.8	0.6	3.1	2.1
COc1cc(/C=N/NC(=O)c2cccc(N3CCCC3=O)c2)ccc1O	7.9	-1.0	-1.6	-0.6	0.7	/
COc1cc(NC(=O)c2ccccc2F)c(OC)cc1NC(=O)CN1CCOCC1	4.7	17.1*	-5.9	6.0	-0.4	3.1
CCCCCCNC(=O)C1CSCCS(=O)(=O)N1Cc1ccc(OC)cc1 (stereo not given)	2.4	-0.3	/	-1.5	/	/
O=C(CSc1nnc(-c2cnccn2)n1-c1ccccc1)c1ccccc1Br	-3.1	4.0	/	-1.3	/	/
COc1ccc(OC)c(S(=O)(=O)N2CCCCC2C(=O)N2CCN(CCO)CC2)c1 (stereo not given)	2.6	4.1	/	4.2	/	/
CC(C)(C)OC(=O)N1Cc2[nH]c3ccccc3c2C[C@@H]1C(=O)O	-1.6	25.7*	-0.1	-1.4	-5.3	2.9
Cc1ccc(C(=O)C(OC(=O)CCC(=O)Nc2cccc(C)c2)c2ccccc2)cc1 (stereo not given)	8.4	20.8*	-7.2	-0.3	10.6	-0.9
CCCOc1ccc(OCCN2CCCC(C)C2)cc1 (stereo not given)	14.9	20.4*	0.6	-3.2	-0.3	7.4
CCOc1ccc(-n2c(SCC(=O)Nc3cc(C)c(NC(=O)c4ccccc4)cc3OC)nnc2-c2ccncc2)cc1	-4.0	-4.7	/	-1.1	/	/
Cc1ccc(-c2nc3c(Cl)cc(C(F)(F)F)cn3c2Cc2ccccc2C(F)(F)F)cc1	-24.7	-12.8	/	1.1	0.6	/
O=C(Cc1ccccc1)NC1CCCCN(Cc2ccc(Cl)cc2)C1=O (stereo not given)	-3.8	-23.0	/	-1.7	/	/
O=C(Cc1cccs1)NCCN1CCOCC1	-2.9	22.3*	3.5	-1.7	2.4	1.1
Cc1ccccc1C(=O)/C=C1\NC(=O)CS1	-0.3	17.3*	0.7	-1.4	-2.8	2.1
CC(C)(Oc1ccc(Cl)cc1)C(=O)O/N=C(\N)c1ccncc1	-1.4	17.9*	-7.3	0.2	1.8	0.9
C=CC[C@@H]1NN2C(=O)[C@@H](C)[C@@H]3c4ccccc4C=NN3[C@@H]2c2ccccc21	-0.6	-1.3	/	2.5	/	/
CCOc1ccc(CCNC(=O)Cc2ccc(NC(=O)C3=C(C)OCCS3)cc2)cc1	0.3	18.8*	-0.3	2.0	5.2	8.4

Source: PubChem BioAssay
